Here are results for five compounds from article PMC3135172 (Cell, 2011).

For one test, the target named is BPTF bromodomain (Homo sapiens, UniProt Q12830). It counts as binding. The conditions noted are these: GST-tagged bromodomain, peptide array on modified cellulose scaffold. In outline: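 Each acetylated peptide sits on a cellulose membrane, e.g. H4 residues 11–25 carrying a single ε-amine acetyl-lysine. […] Control and replicate blots were run. Spots that stained on the blot were retested for binding in solution.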

The subject of the next test is H4K12ac. Put plainly: Enrichment of H4K12ac in cells cultured in trichostatin A. It counts as cell-based. The note with it: Figure S7H.
The test system of test [1] is PHD-bromo module F154A mutant. The test can be described thus: FPA of PHD-bromo mutant F154A with histone peptides. The conditions noted are these: Figure 4B. It counts as binding, human.
A further test relates to BPTF bromodomain V108A. Put plainly: ITC of H4K16ac peptide with BPTF bromodomain mutant V108A. The format is binding, human. The conditions noted are these: Kd outside of the accurately measurable range, Figure 5D.
For another test, the system named is BPTF bromodomain Y147F. The test can be described thus: ITC of H4K16ac peptide with BPTF bromodomain mutant Y147F. The format is binding, human. The note with it: Kd outside of the accurately measurable range, Figure 5D.
The subject of another test is BPTF bromodomain W91A. Put plainly: ITC of H4K16ac peptide with BPTF bromodomain mutant W91A. It counts as binding, human. The note with it: not reliably quantifiable, Figure 5E.
The next test relates to BPTF bromodomain D101A. Put plainly: ITC of H4K16ac peptide with BPTF bromodomain mutant D101A. The format is binding, human. The conditions noted are these: not reliably quantifiable, Figure 5E.
The test system of a further test is BPTF PHD finger. The test can be described thus: Binding of short H3K4me3 peptide in the absence of DNA. Set-up: species or system human. The conditions noted are these: Figure S2D.

For the compound “unmodified counterpart: unmodified histone H4 peptide, without acetylation [reference compound]”, the “SPOT blot interaction / staining” value in the test with BPTF bromodomain is “displayed no detectable signal above background”.
Regarding `CC(/C=C/C(=O)NO)=C\[C@@H](C)C(=O)c1ccc(N(C)C)cc1` [trichostatin A], the “enrichment of H4K12ac mark” value in the test on H4K12ac is recorded as “substantial enrichment of the mark”.
With “H4K16ac: histone H4 peptide (residues 11–25 on the array) acetylated on the ε-amine of lysine 16”, the “SPOT blot interaction / staining” value with BPTF bromodomain is listed as “reproducible staining”. In addition, in test [1], the “peptide binding to F154A mutant” value is recorded as “abolishes bromodomain binding of H4K16ac”. Also, the “H4K16ac binding by V108A bromodomain” value in the test with BPTF bromodomain V108A is reported as “modest binding deficits”. Besides, the “H4K16ac binding by Y147F bromodomain” value in the test with BPTF bromodomain Y147F was “modest binding deficits”. In addition, the “H4K16ac binding by W91A bromodomain” value with BPTF bromodomain W91A is listed as “more severe loss of affinity”. Further, the “H4K16ac binding by D101A bromodomain” value in the test on BPTF bromodomain D101A is “more severe loss of affinity”.
For “H3K4me3 peptide: short H3K4me3[1–8] peptide used for the DNA ruler, tested without DNA”, the “binding of short peptide without DNA” value in the test on BPTF PHD finger is given as “bound effectively in the absence of DNA”.
Consider “H4K20ac: histone H4 peptide (residues 11–25 on the array) acetylated on the ε-amine of lysine 20”, for which the “SPOT blot interaction / staining” value with BPTF bromodomain is on record as “reproducible staining”.
